Assay results from ChEMBL document CHEMBL1833837, “Tirucallane-type triterpenoids from Dysoxylum lenticellatum” (J Nat Prod, 2011).
Active and inactive are the calls of the source. The calls are words filed in the database; no cut-off is given here.

What was measured:
HL-60 = assay: Cytotoxicity against human HL60 cells by SRB assay; format: functional, cell-based
Summary of the method: (§1)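 SRB assay on tumor cells. Three independent experiments, five replicate wells for each concentration. IC50 obtained by linear regression where applicable. Mitomycin served as positive control.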

SMMC-7721 = assay: Cytotoxicity against human SMMC7721 cells by SRB assay; format: functional, cell-based; summary of the method: as §1
Aorta [1] = assay: Vasodilatory activity in rat thoracic aorta assessed as relaxation of phenylephrine-induced precontraction at 4 to 10 ug/mL; format: functional, tissue-based
Summary of the method: (§2)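 Isolated thoracic aortic rings about 3 mm long, taken after pentobarbital anesthesia (60 mg/kg ip). Rings held in Krebs solution at pH 7.4 and 37 °C, gassed with 95% O2/5% CO2, for isometric tension recording. Equilibrated 1 h at 2 g resting tension, then challenged repeatedly with 80 mM KCl. Precontracted with 10^-6 M phenylephrine. Endothelium confirmed by >80% relaxation to 10^-6 M acetylcholine.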

[2] = Solubility of the compound; format: physicochemical
Aorta [3] = assay: Vasodilatory activity in rat thoracic aorta assessed as relaxation of phenylephrine-induced precontraction at 10 ug/mL; format: functional; parameters: scale not given: the % may be the effect or the level left; summary of the method: as §2

In the case of `CC(C)C(=O)C1(O)CC([C@@H]2CC[C@]3(C)C4=CC[C@H]5C(C)(C)C(=O)CC[C@]5(C)[C@H]4CC[C@@]23C)CO1` (mixture of isomers), the Activity (HL-60) is reported as “inactive”, the Activity (SMMC-7721) is reported as “inactive” and the Activity (Aorta [1]) is reported as “inactive”.
With `CC1(C)C(=O)CC[C@]2(C)[C@H]3CC[C@@]4(C)[C@H](C5=CC(O)(CO)OC5=O)CC[C@]4(C)C3=CC[C@@H]12` (mixture of isomers) [DYSOLENTICIN C] the solubility [2] was “Insoluble”.
With `CC1(C)[C@H](O)CC[C@]2(C)[C@H]3CC[C@@]4(C)[C@H](C5=CC(=O)NC5=O)CC[C@]4(C)C3=CC[C@@H]12` [DYSOLENTICIN J] the Activity (HL-60) was “inactive”, the Activity (SMMC-7721) was “inactive” and the Activity (Aorta [3]) was 87.4%.
With `CC1(C)C(=O)CC[C@]2(C)[C@H]3CC[C@@]4(C)[C@H](C5=CC(=O)NC5=O)CC[C@]4(C)C3=CC[C@@H]12` [LAXIRACEMOSIN H] the Activity (HL-60) was “inactive”, the Activity (SMMC-7721) was “inactive” and the Activity (Aorta [3]) was 18.3%.
With `C[C@@H]([C@@H]1O[C@@H]1[C@@H]1OC1(C)C)[C@@H]1CC[C@]2(C)C3=CC[C@H]4C(C)(C)C(=O)CC[C@]4(C)[C@H]3CC[C@@]12C` the Activity (HL-60) was “inactive”, the Activity (SMMC-7721) was “inactive” and the Activity (Aorta [1]) was “inactive”.
With `CC(C)=CC(=O)[C@@H](O)[C@H](C)[C@@H]1CC[C@]2(C)C3=CC[C@H]4C(C)(C)[C@@H](O)CC[C@]4(C)[C@H]3CC[C@@]12C` the Activity (HL-60) was “inactive”, the Activity (SMMC-7721) was “inactive” and the Activity (Aorta [1]) was “inactive”.
With `C[C@@H](CC(=O)[C@@H]1OC1(C)C)[C@@H]1CC[C@]2(C)C3=CC[C@H]4C(C)(C)C(=O)CC[C@]4(C)[C@H]3CC[C@@]12C` the solubility [2] was “Insoluble” and the Activity (Aorta [1]) was “inactive”.
With `CC1(C)C(=O)CC[C@]2(C)[C@H]3CC[C@@]4(C)[C@H](C5COC(=O)C5)CC[C@]4(C)C3=CC[C@@H]12` (stereo partly drawn) the Activity (HL-60) was “inactive”, the Activity (SMMC-7721) was “inactive” and the Activity (Aorta [3]) was 43.5%.
For `COC(=O)[C@@H](CC(=O)[C@@H]1OC1(C)C)[C@@H]1CC[C@]2(C)C3=CC[C@H]4C(C)(C)C(=O)CC[C@]4(C)[C@H]3CC[C@@]12C`, the Activity (HL-60) was “inactive” and the Activity (SMMC-7721) was “inactive”.
In the case of `CC(=O)[C@@H]1CC[C@]2(C)C3=CC[C@H]4C(C)(C)C(=O)CC[C@]4(C)[C@H]3CC[C@@]12C` [DYSOLENTICIN G], the solubility [2] is reported as “Insoluble”.
For `CC1(C)[C@H](O)CC[C@]2(C)[C@H]3CC[C@@]4(C)[C@H](C5COC(=O)C5)CC[C@]4(C)C3=CC[C@@H]12` (stereo partly drawn), the Activity (HL-60) was “inactive”, the Activity (SMMC-7721) was “inactive” and the Activity (Aorta [3]) was 37.5%.
In the case of `CC(C)=CCC[C@H](C)[C@@H]1CC[C@]2(C)C3=CC[C@H]4C(C)(C)[C@@H](O)CC[C@]4(C)[C@H]3CC[C@@]12C`, the Activity (HL-60) is reported as “inactive”, the Activity (SMMC-7721) is reported as “inactive” and the Activity (Aorta [1]) is reported as “inactive”.
With `CC(C)=C[C@@H]1C=C([C@@H]2CC[C@]3(C)C4=CC[C@H]5C(C)(C)C(=O)CC[C@]5(C)[C@H]4CC[C@@]23C)C(=O)O1` the Activity (HL-60) was “inactive” and the Activity (SMMC-7721) was “inactive”.
For `CC1(C)[C@H](O)CC[C@]2(C)[C@H]3CC[C@@]4(C)[C@H]([C@H]5COC(=O)[C@@](O)(C(C)(C)O)C5)CC[C@]4(C)C3=CC[C@@H]12`, the Activity (HL-60) was “inactive”, the Activity (SMMC-7721) was “inactive” and the Activity (Aorta [1]) was “inactive”.
With `CC1(C)O[C@H]1C(=O)C[C@H](C(=O)O)[C@@H]1CC[C@]2(C)C3=CC[C@H]4C(C)(C)C(=O)CC[C@]4(C)[C@H]3CC[C@@]12C` the Activity (HL-60) was “inactive”, the Activity (SMMC-7721) was “inactive” and the Activity (Aorta [1]) was “inactive”.
In the case of `CCO[C@]1([C@@H]2OC2(C)C)CC([C@@H]2CC[C@]3(C)C4=CC[C@H]5C(C)(C)[C@H](O)CC[C@]5(C)[C@H]4CC[C@@]23C)CO1` (stereo partly drawn) [DYSOLENTICIN F], the solubility [2] is reported as “Insoluble” and the Activity (Aorta [1]) is reported as “inactive”.
With `CC(C)C(=O)C1(O)CC([C@@H]2CC[C@]3(C)C4=CC[C@H]5C(C)(C)[C@H](O)CC[C@]5(C)[C@H]4CC[C@@]23C)CO1` (mixture of isomers) the Activity (HL-60) was “inactive”, the Activity (SMMC-7721) was “inactive” and the Activity (Aorta [1]) was “inactive”.
